# Data as given in article PMC4469080 (Bioorganic & medicinal chemistry letters, 2015).
# Read-outs that look alike come from different tables or passages of the source.
# Experiments:
# mouse SR-BI [1] = biological target: T1, mouse SR-BI (Mus musculus, UniProt Q61009); assay: DiI-HDL uptake assay; format: cell-based; conditions: for activity in DiI uptake assay (in words): inhibition of SR-BI-mediated lipid uptake
# T1 sequence (Q61009 1-509): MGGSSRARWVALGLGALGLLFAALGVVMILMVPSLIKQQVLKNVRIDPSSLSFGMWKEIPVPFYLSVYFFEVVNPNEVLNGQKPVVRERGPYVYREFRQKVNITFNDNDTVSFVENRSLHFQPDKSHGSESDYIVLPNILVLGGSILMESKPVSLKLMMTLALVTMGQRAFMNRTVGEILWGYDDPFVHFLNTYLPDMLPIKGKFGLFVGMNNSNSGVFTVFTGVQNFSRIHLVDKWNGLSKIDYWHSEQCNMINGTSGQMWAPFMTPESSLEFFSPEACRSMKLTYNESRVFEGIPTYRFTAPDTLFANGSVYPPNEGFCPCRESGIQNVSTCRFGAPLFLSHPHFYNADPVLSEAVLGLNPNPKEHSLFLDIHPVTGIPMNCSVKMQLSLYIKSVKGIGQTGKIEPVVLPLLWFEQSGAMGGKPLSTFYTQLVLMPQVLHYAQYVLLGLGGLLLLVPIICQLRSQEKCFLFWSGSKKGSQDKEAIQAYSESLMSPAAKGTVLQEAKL
# Procedure, shortened: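 CHO cells (ldlA line) overexpressing mouse SR-BI take up the fluorescent lipid DiI from DiI-labeled HDL particles. In the high-throughput screen, compounds were tested at 12.5 μM against 1 μM BLT-1 as the positive control. Plates with Z′ < 0.3 were excluded, and a counterscreen removed compounds that quenched DiI-HDL fluorescence in a dose-dependent manner. IC50 values came from retests of compounds as purified dry powders.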
# mouse SR-BI [2] = biological target: T1, mouse SR-BI; conditions: read-out: IC50 in the primary assay; previous probes; cited from earlier work
# Solubility in PBS = format: physicochemical; conditions: in PBS (with 1% DMSO)
SMILES,activity in DiI uptake assay (in words) (mouse SR-BI [1]),further results
COC[C@@H](C)N1C[C@@H](C)[C@H](CN(C)S(=O)(=O)c2ccc(Cl)cc2)Oc2ccc(NC(=O)NC(C)C)cc2C1=O [Compound 11],only weakly active,–
COCC(=O)n1ccc2cc(-c3csc(NC(=O)c4cc(OC)cc(OC)c4)n3)ccc21 [ML278],–,IC50 (mouse SR-BI [2]): 6 nM
C[C@@H]1CN([C@H](C)CO)C(=O)c2cc(NC(=O)C3CCCCC3)ccc2O[C@H]1CN(C)C(=O)c1ccc(Cl)cc1 [Compound 5],inactive,–
CC(C)NC(=O)Nc1ccc2c(c1)C(=O)N(C(C)C)C[C@@H](C)[C@H](CN(C)S(=O)(=O)c1ccc(Cl)cc1)O2 [Compound 12],weak activity,–
CC(C)NC(=O)Nc1cccc2c1O[C@@H](CN(C)S(=O)(=O)c1ccc(Cl)cc1)[C@H](C)CN([C@H](C)CO)C2=O [Compound 3],inactive,–
C[C@@H]1CN([C@H](C)CO)C(=O)c2cc(NC(=O)Cc3cn(C)c4ccccc34)ccc2O[C@H]1CN(C)S(=O)(=O)c1ccc(Cl)cc1 [Compound 1a],–,IC50 (mouse SR-BI [1]): 460 nM
C[C@@H]1CN([C@H](C)CO)C(=O)c2cc(NC(=O)C3CCCCC3)ccc2O[C@H]1CN(C)S(=O)(=O)c1cccc(Cl)c1 [Compound 6],–,"IC50 (mouse SR-BI [1]; DiI uptake assay, average of at least two measurements (Table 4, various analogs)): 800 nM"

# The next lines start with results.
activity in DiI uptake assay (in words) (mouse SR-BI [1]),SMILES,further results
weak potency,C[C@@H]1CN([C@H](C)CO)C(=O)c2cc(NC(=O)Cc3cn(C)c4ccccc34)ccc2O[C@H]1CN(C)S(C)(=O)=O [Compound 1g],solubility (Solubility in PBS): good solubility
inactive,C[C@@H]1CN([C@H](C)CN(C)C)C(=O)c2cc(NC(=O)Cc3cn(C)c4ccccc34)ccc2O[C@H]1CN(C)S(=O)(=O)c1ccc(Cl)cc1 [Compound 10],–
inactive,C[C@@H]1CN([C@H](C)CN)C(=O)c2cc(NC(=O)Cc3cn(C)c4ccccc34)ccc2O[C@H]1CN(C)S(=O)(=O)c1ccc(Cl)cc1 [Compound 9],–
abrogated the activity,CC(C)NC(=O)Nc1ccc2c(c1)C(=O)N([C@H](C)CO)C[C@@H](C)[C@H](CN(C)S(=O)(=O)c1ccc(Cl)cc1)O2 [Compound 4],–
